Data published in ChEMBL document CHEMBL2177098, “Synthesis and evaluation of novel ¹⁸F labeled 2-pyridinylbenzoxazole and 2-pyridinylbenzothiazole derivatives as ligands for positron emission tomography (PET) imaging of β-amyloid plaques” (J Med Chem, 2012).
Activity calls are given as the source filed them. The rule behind the calls is not given here.

Legend:
Mus musculus [1] = species: Mus musculus; assay: Binding affinity to amyloid beta plaques in transgenic C57BL6 mouse cortex expressing APP Swedish mutant/PSEN1 at 370 KBq/100 ul after 1 hr by thioflavinS-staining method; conditions: tested as the 18F-labelled form
Method in brief: (§1)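 Paraffin brain sections from 12-month-old Tg mice (C57BL6, APPswe/PSEN1) and age-matched controls, deparaffinized through xylene and graded ethanol, then PBS (0.2 M, pH 7.4) 30 min. Incubated with 18F tracer (370 KBq per 100 μL) 1 h at room temperature, washed in 40% EtOH, rinsed in water, then phosphor plate exposure 2 h. The same sections were afterwards stained with 0.125% thioflavin S in 10% EtOH for 3 min and washed in 40% EtOH.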

[2] = biological target: Amyloid-beta precursor protein (Homo sapiens) (UniProt P05067); assay: Binding affinity to amyloid beta plaques in Alzheimer patient brain at 370 KBq/100 ul after 1 hr by autoradiographic analysis; conditions: tested as the 18F-labelled form
Amyloid-beta precursor protein (Homo sapiens), sequence (P05067 whole entry): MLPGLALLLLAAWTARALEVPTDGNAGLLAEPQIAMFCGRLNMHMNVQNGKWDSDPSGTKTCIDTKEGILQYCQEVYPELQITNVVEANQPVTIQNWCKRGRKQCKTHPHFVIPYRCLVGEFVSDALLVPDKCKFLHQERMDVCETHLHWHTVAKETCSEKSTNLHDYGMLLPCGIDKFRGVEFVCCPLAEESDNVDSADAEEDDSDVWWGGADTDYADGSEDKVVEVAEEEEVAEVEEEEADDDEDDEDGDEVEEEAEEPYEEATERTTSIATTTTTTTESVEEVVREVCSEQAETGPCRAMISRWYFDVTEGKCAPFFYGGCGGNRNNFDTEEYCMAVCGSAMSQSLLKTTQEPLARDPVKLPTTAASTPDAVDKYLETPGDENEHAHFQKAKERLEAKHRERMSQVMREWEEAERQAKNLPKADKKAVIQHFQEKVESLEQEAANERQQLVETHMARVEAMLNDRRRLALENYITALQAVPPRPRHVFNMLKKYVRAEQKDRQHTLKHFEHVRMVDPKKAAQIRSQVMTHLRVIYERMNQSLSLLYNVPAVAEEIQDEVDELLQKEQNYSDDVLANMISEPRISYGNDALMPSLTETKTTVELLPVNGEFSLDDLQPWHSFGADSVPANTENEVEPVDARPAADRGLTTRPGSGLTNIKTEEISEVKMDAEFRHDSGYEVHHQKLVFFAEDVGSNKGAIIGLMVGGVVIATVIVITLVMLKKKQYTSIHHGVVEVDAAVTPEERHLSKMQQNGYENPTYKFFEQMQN

Mus musculus [3] = species: Mus musculus; assay: Binding affinity to amyloid beta plaques in transgenic C57BL6 mouse cortex expressing APP Swedish mutant/PSEN1 at 370 KBq/100 ul after 1 hr by autoradiographic analysis; conditions: tested as the 18F-labelled form; method in brief: as §1
Mus musculus [4] = species: Mus musculus; assay: Binding affinity to amyloid beta plaques in transgenic C57BL6 mouse hippocampus expressing APP Swedish mutant/PSEN1 at 370 KBq/100 ul after 1 hr by thioflavinS-staining method; format: tissue-based; conditions: tested as the 18F-labelled form; method in brief: as §1
[5] = Displacement of [125I]-IMPY from amyloid beta (1 to 42) fibrils after 2 hrs by gamma-counting analysis
Method in brief: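 Competition binding with aggregated Aβ1-42 fibrils and [125I]IMPY (60000−100000 cpm/100 μL) in 0.05% BSA (1 mL total); inhibitors 10⁻⁴−10^−8.5 M in ethanol. Incubated 37 °C for 2 h, then GF/B vacuum filtration with PBS (0.02 M, pH 7.4) washes and γ counting. Three repeats; IC50 converted to Ki by Cheng−Prusoff.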

Mus musculus [6] = species: Mus musculus; assay: Binding affinity to amyloid beta plaques in transgenic C57BL6 mouse hippocampus expressing APP Swedish mutant/PSEN1 at 370 KBq/100 ul after 1 hr by autoradiographic analysis; format: tissue-based; conditions: tested as the 18F-labelled form; method in brief: as §1

## CNc1ccc(-c2nc3ccc(OCCF)cc3s2)cn1
Mus musculus [1]
  Activity: Active
[2]
  Activity: Active
Mus musculus [3]
  Activity: Active
Mus musculus [4]
  Activity: Active
[5]
  Ki: 10.1 nM
Mus musculus [6]
  Activity: Active
